{"data": "Measurements of several laboratories", "target": "cAMP-dependent protein kinase catalytic subunit alpha (PRKACA, Homo sapiens, UniProt P17612)", "note": "Compare with care: the assays were run in different laboratories."}
{"Compound": "CC(C)(C)c1ccc(-c2nc(CBr)nn2-c2cccc(O)c2)cc1", "test": "cell-free assay, competition with immobilised ligand", "conditions": "10 µM", "remaining binding": "86%"}
{"Compound": "CNC(=O)c1ccc(Nc2ncc(C(F)(F)F)c(NCc3nccnc3N(C)S(C)(=O)=O)n2)cc1", "test": "cell-free assay, competition with immobilised ligand", "conditions": "0.1 µM", "remaining binding": "100%"}
{"Compound": "FC(F)(F)Oc1cccc(-c2cnc3ccc(-c4ccncc4)nn23)c1", "test": "cell-free assay, competition with immobilised ligand", "conditions": "5 µM", "remaining binding": "91%"}
{"Compound": "Nc1cnc(N2CCc3cc(S(=O)(=O)Nc4c(F)cc(Cl)cc4F)cc(N4CCCC4=O)c32)nc1", "test": "cell-free assay, competition with immobilised ligand", "conditions": "1 µM", "remaining binding": "100%"}
{"Compound": "O=C(NCCCN1CCOCC1)c1ccc(Nc2ncc(Cl)c(-c3ccc(Cl)s3)n2)cc1", "test": "binding, competition with immobilised ligand", "conditions": "1 µM", "remaining binding": "100%"}
{"Compound": "O=C(Nc1ccc(Oc2ccc(F)cc2)cc1)N1CCc2ncccc2[C@H]1c1ccc(F)cc1", "test": "cell-free assay, competition with immobilised ligand", "conditions": "1 µM", "remaining binding": "95%"}
{"Compound": "N#Cc1ccccc1CSc1nnc2c(n1)[nH]c1ccccc12", "test": "binding, competition with immobilised ligand", "conditions": "10 µM", "remaining binding": "72%"}
{"Compound": "CNC(=O)[C@@H]1CC[C@@H](n2c(-c3ccc4cnccc4c3)nc3ccc(C(=O)NCc4cccc(C(N)=O)c4)cc32)C1", "test": "binding, competition with immobilised ligand", "conditions": "1 µM", "remaining binding": "100%"}
{"Compound": "CS(=O)(=O)N1CCCC(NC(=O)[C@H](CCC2CCCCC2)NC(=O)c2ccc(CNc3ncnc4c3nnn4-c3ccccc3)cc2)C1 (stereo partly drawn)", "test": "cell-free assay, competition with immobilised ligand", "conditions": "0.1 µM", "remaining binding": "100%"}
{"Compound": "COc1cnc(Nc2cccc(S(N)(=O)=O)c2)nc1N1CCN(c2ccccc2)C(=O)C1", "test": "binding, competition with immobilised ligand", "conditions": "1 µM", "remaining binding": "100%"}
{"Compound": "CN(C)c1nccc(-c2cnn3ncccc23)n1", "test": "binding", "conditions": "1 µM", "remaining binding": "100%"}
{"Compound": "Cc1c(NC(=O)c2cc(C(N)=O)nc3cc(F)ccc23)c(C(F)(F)F)nn1Cc1ccc(C#N)cc1", "test": "cell-free assay, competition with immobilised ligand", "conditions": "1 µM", "remaining binding": "78%"}
{"Compound": "O=C(Nc1c[nH]nc1C(=O)NC1CCNCC1)c1cc(F)cc(F)c1", "test": "binding, competition with immobilised ligand", "conditions": "1 µM", "remaining binding": "100%"}
{"Compound": "C[C@@H]1CN(c2ccc3ncc(-c4ccc5[nH]nc(C6CC6)c5c4)n3n2)C[C@H](C)O1", "test": "binding, competition with immobilised ligand", "conditions": "50 nM", "remaining binding": "88%"}
{"Compound": "C[C@H]1CCN(c2nccc(-c3cnn4ncccc34)n2)C1", "test": "binding", "conditions": "1 µM", "remaining binding": "100%"}
{"Compound": "O=C(c1ccc(Nc2nccc(-c3cc4ccccc4s3)n2)cc1)N1CCC(N2CCCC2)CC1", "test": "binding, competition with immobilised ligand", "conditions": "1 µM", "remaining binding": "100%"}
{"Compound": "c1cncc(-c2cccc(Nc3nccc(NC4CCCCC4)n3)c2)c1", "test": "binding, competition with immobilised ligand", "conditions": "10 µM", "remaining binding": "50%"}
{"Compound": "CN(CCCC(F)(F)F)c1nccc(-c2cnn3ncccc23)n1", "test": "binding", "conditions": "1 µM", "remaining binding": "100%"}
{"Compound": "O=C(NCCCN1CCOCC1)c1ccc(Nc2nccc(-c3cc4ccccc4s3)n2)cc1", "test": "binding, competition with immobilised ligand", "conditions": "1 µM", "remaining binding": "95%"}
{"Compound": "CC1CCCN1c1nccc(-c2cnn3ncccc23)n1 (stereo not drawn)", "test": "binding", "conditions": "1 µM", "remaining binding": "100%"}
{"Compound": "COCCOc1nc(-c2ccc(Cl)nc2)nc2c1CN(C(=O)c1ncn3ccccc13)CC2", "test": "cell-free assay, competition with immobilised ligand", "conditions": "0.1 µM", "remaining binding": "82%"}
